The list is not random: actives were taken first. Their share in the collection is about 0.7%.
STK33 inh: human STK33 kinase inhibition | Q9BYT3 | purified STK33, MBP phosphorylation, ADP-Glo luminescence | inhibition, % at 10 µM | 320,000 compounds, 0.073% hits;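 active = inhibition at or above 25%, using the most active replicate where run in duplicate; inactive = inhibition below 25%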
GSK3beta inhib: human GSK3beta kinase inhibition; P49841; GST-GSK3beta kinase, ADP-Glo luminescence, 60 min; active compounds read low; activity score (negative = inhibition), % at 10 µM; 300,000 compounds, 0.038% hits; AID 2097;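 active = more than half of replicate wells score below -50%, meaning over 50% inhibition versus plate controls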
Target sequence (P49841 whole entry, looked up): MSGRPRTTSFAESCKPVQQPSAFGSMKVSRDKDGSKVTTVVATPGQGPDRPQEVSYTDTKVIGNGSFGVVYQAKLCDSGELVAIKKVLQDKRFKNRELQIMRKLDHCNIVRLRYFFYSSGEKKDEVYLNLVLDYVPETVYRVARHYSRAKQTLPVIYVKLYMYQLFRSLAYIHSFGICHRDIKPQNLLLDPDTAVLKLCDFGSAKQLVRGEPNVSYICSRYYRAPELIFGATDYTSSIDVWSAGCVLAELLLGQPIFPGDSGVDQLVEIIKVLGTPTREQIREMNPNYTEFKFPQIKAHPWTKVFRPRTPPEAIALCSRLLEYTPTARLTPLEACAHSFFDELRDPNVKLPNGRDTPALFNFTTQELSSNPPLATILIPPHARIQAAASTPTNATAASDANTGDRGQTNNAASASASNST
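test system = GST-tagged human GSK3beta kinase, cell-free | reagent = 25 µM ATP with peptide substrate | dosing = one dose of 10 µM per compound | schedule = 60 min reaction, RT | detection = luminescent ADP-Glo measurement of ADP formed | control set = DMSO neutral wells and GW8510 at 20 µM as positive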
Rce1 inhib: blocks yeast Ras-converting enzyme; 290,000 compounds, 0.27% hits; Q03530; yeast membranes, quenched prenylated peptide cleavage fluorescence; calls only;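 active = fall in fluorescence gain of 50% or more versus controls, with final raw signal at or below 3038400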
Target sequence (Q03530 whole entry, looked up): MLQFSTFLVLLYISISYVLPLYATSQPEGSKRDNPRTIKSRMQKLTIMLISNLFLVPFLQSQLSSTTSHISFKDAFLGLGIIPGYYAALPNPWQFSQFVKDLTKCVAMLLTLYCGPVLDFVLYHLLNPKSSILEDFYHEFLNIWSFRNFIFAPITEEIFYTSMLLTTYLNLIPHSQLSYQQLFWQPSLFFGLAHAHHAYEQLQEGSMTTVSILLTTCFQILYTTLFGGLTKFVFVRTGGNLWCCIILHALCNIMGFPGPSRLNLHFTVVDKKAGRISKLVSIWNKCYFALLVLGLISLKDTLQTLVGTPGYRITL
HSV augment: increases HSV replication in cells. 220,000 compounds, 0.005% hits. maximum fold increase. HSV replication augmentation in cells, fold increase; in the data active = maximum fold increase above about 1.5; tested in PC3 cells
GSK3A inh: inhibitors of human GSK-3 alpha kinase; P49840; ADP-Glo luminescence, 60 min; inhibition, % at 10 µM; 320,000 compounds, 0.1% hits; AID 2650;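 active = more than half of replicates show inhibition above 20%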;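 note: GST-tagged GSK-3 alpha with peptide substrate and 25 µM ATP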
Lipid droplet: modulators of hepatic lipid droplet formation. AML12 mouse hepatocytes, oleate lipid droplets, BODIPY imaging. inhibition, % at 6.5 µM. 240,000 compounds, 0.4% hits. AID 1656;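 active = lipid droplet intensity inhibited by at least 50%, with more than 500 cells counted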
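Material: mouse AML12 hepatocyte cell line, fixed after treatment; Timing: compound with oleate, overnight; Technique: high-content imaging of BODIPY-stained droplets and DAPI nuclei; Probe or stimulus: oleate, 100 µM final; Dosing: compound at 6.5 µM only.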
Lipid drop inh: confirmation of inhibitors of hepatic lipid droplet formation | shares compounds with Lipid droplet | AML12 mouse hepatocytes, BODIPY lipid droplet imaging; droplets induced with 100 µM oleic acid | inhibition, % at 5.2 µM | 870 compounds, 65% hits | AID 463183;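 active = inhibition of lipid droplet metric at least 50%, with more than 300 cells in each of four replicates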
AML12 tox img: counter-screen for cytotoxicity in AML12 mouse hepatocytes. shares compounds with Lipid droplet. DAPI nuclear morphology cytotoxicity imaging; active compounds read high; cells fed 100 µM oleate overnight. z-score at 5 µM. 870 compounds, 3% hits; in the data active = z-score above about 6.3;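 note: compound exposure lasted overnight at 37 °C before fixation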
AML12 tox ATP: confirmation of cytotoxicity in AML12 mouse hepatocytes; AML12 mouse hepatocyte viability, ATP luminescence; cells loaded with 100 µM oleic acid; 530 tested, under 10 active; cytotoxicity, % at 50 µM; shares compounds with Lipid droplet;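 active = cytotoxicity above 50% in each of four replicates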;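 note: compound exposure lasted overnight at 37 °C before the ATP read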
Each line names hits and unclear results; the compound was inactive in the other large screens (follow-up assays come after a bar, where shown); ! = a repeat was not active.

CC(=O)NS(=O)(=O)c1ccc(NC(=O)c2ccc(S(=O)(=O)N3CCCC3)cc2)cc1	none (no result: GSK3beta inhib, Rce1 inhib, HSV augment, Lipid droplet)
Cc1ccc(C)c(NC(=O)Cn2cc(C(=O)C3CC3)c3ccccc32)c1	Lipid droplet 75 (no result: HSV augment) | Lipid drop inh 94 | AML12 tox img inactive | AML12 tox ATP inactive
CN1CCN(S(=O)(=O)c2ccc(NC(=O)c3ccc(F)cc3Cl)cc2)CC1	none (no result: HSV augment)
O=C(COC(=O)c1ccccc1NCCO)NNC(=O)c1cccs1	none (no result: HSV augment, Lipid droplet)
Cc1ccc(-c2nnc(OCc3cccnc3)c3ccccc23)cc1	Lipid droplet 67 | Lipid drop inh 86 | AML12 tox img inactive | AML12 tox ATP inactive
CC1(OC(=O)CCc2ccccc2)C(=O)C=C2C=C(c3ccc(C#N)cc3)N(CCc3c[nH]c4ccccc34)C=C2C1=O (stereo unspecified)	Lipid droplet 59.7 | Lipid drop inh inactive | AML12 tox img inactive
CCOC(=O)N1CCC(NS(=O)(=O)c2cc(C(=O)OC)n(C)c2)CC1	none (no result: HSV augment)
COc1ccc(CC(=O)Nn2c(-c3ccccc3)nc3ccccc3c2=O)cc1	Lipid droplet 55.9 | Lipid drop inh 90.5 | AML12 tox img inactive
COc1ccc(CCn2ccc(O)c(Cc3ccc(Cl)cc3)c2=O)cc1OC	Lipid droplet 61.0 | Lipid drop inh 106.1 | AML12 tox img inactive | AML12 tox ATP inactive
O=C(Cc1cccc2ccccc12)Nc1ccc(-c2cc3ccccc3oc2=O)cc1	HSV augment inconclusive, Lipid droplet 72 | Lipid drop inh 100 | AML12 tox img inactive | AML12 tox ATP inactive
CCOc1cc(Br)c(CC(=O)NC2CCCCCC2)cc1OCC	Lipid droplet 116 (no result: HSV augment) | Lipid drop inh 108 | AML12 tox img inactive | AML12 tox ATP inactive
CCOc1ccccc1CNC(=O)c1cc2oc3ccccc3c2n1C	none
CCC(C)(C)NC(=O)CN(Cc1ccccc1Cl)C(=O)CCC(=O)Nc1cc(C)ccn1	none
COc1ccc(OC)c(/C=C/C(=O)N(C)CC(=O)Nc2cc(C)ccc2C)c1	Lipid droplet 59.7 | Lipid drop inh 94.8 | AML12 tox img inactive | AML12 tox ATP inactive
NNC(=O)c1cc2ccccc2cc1O	none
NC(=O)c1ccc(NC(=O)CN2C(=O)NC(c3ccccc3)(c3ccccc3)C2=O)cc1	none (no result: HSV augment)
COc1ccc(OC)c(/C=C/C(=O)N(C)CC(=O)Nc2ccc(C)cc2)c1	Lipid droplet 59.0 | Lipid drop inh 77.3 | AML12 tox img inactive | AML12 tox ATP inactive
Cc1ccc(N2CCN(/N=C/c3sccc3C)CC2)cc1	none
CCOc1ccc(CCNC(=O)C2CCN(S(=O)(=O)N3CCCCC3)CC2)cc1OCC	Lipid droplet 107.9 (no result: STK33 inh, GSK3A inh) | Lipid drop inh 105.1 | AML12 tox img inactive
CN(C(=O)CSc1cc(C(=O)c2nccn2C)c2ccccc2n1)c1ccccc1	Lipid droplet 81 | Lipid drop inh inactive | AML12 tox img inactive
COc1cc(OC)cc(C(=O)NN2CCOCC2)c1	none (no result: HSV augment)
CCOc1ccccc1NC(=O)CC1Nc2cc(C)c(C)cc2NC1=O (stereo unspecified)	Lipid droplet 59 (no result: GSK3A inh) | Lipid drop inh 67 | AML12 tox img inactive
COC(=O)[C@H](Cc1ccccc1)NS(=O)(=O)N[C@@H](Cc1ccccc1)C(=O)OC	none (no result: GSK3beta inhib, Rce1 inhib, HSV augment, Lipid droplet)
CCn1cc([N+](=O)[O-])c(C(=O)N2N=C(c3ccc4ccccc4c3)CC2c2cc(Br)ccc2O)n1 (stereo unspecified)	Lipid droplet 89.4 | Lipid drop inh 77.2 | AML12 tox img inactive | AML12 tox ATP inactive
CCCCCc1cc(=O)oc2c(C(CCN3CCCC(C)C3)c3cc(OC)c(OC)c(OC)c3)c(OC)cc(OC)c12 (stereo unspecified)	none
O=[N+]([O-])c1cccc(S(=O)(=O)c2ccc(NCCO)c([N+](=O)[O-])c2)c1	none
CCOc1cc2c(cc1OCC)C(c1ccccc1OC)OC(=O)C2 (stereo unspecified)	Lipid droplet 51.1 | Lipid drop inh 78.8 | AML12 tox img inactive | AML12 tox ATP inactive
COc1ccc(CC(=O)Nc2oc(-c3ccccc3)c(-c3ccccc3)c2C#N)cc1OC	Lipid droplet 97 | Lipid drop inh 110 | AML12 tox img inactive | AML12 tox ATP inactive
CCOC(=O)c1ccc(NC(=O)CSc2nc3c(c(=O)n2CC)SC(C)C3)cc1 (stereo unspecified)	Lipid droplet 51.9 | Lipid drop inh 78.9 | AML12 tox img inactive | AML12 tox ATP inactive
CCN(CC)S(=O)(=O)c1cc(NC(=O)C(C)OC(=O)c2[nH]c(C)c(C(C)=O)c2C)ccc1C (stereo unspecified)	Lipid droplet 128 | Lipid drop inh inactive | AML12 tox img inactive
CCCCCc1cc(=O)oc2c(C(CCN3CCCC(C)C3)c3ccc(N(C)C)cc3)c(OC)cc(OC)c12 (stereo unspecified)	Lipid droplet 62 (no result: GSK3A inh) | Lipid drop inh inactive | AML12 tox img inactive
O=C(NCCO)c1cc2ccccc2cc1O	Lipid droplet 50! | Lipid drop inh inactive | AML12 tox img inactive
Cc1cccc(C(C(=O)NC2CCCC2)N(C(=O)c2csnn2)C2CCCC2)c1 (stereo unspecified)	Lipid droplet 77 (no result: GSK3beta inhib, Rce1 inhib, HSV augment) | Lipid drop inh 74 | AML12 tox img inactive | AML12 tox ATP inactive
S=c1[nH]nc(-c2cc(-c3ccccc3)n[nH]2)n1/N=C/C(Br)=C/c1ccccc1	none
c1ccc(Nc2nc(-c3ccccc3)nc3ccccc23)cc1	none (no result: HSV augment)
Cc1ccc(NC(=O)CSc2nnc(C)c(=O)n2N)c(C)c1	none
Cc1ccccc1N/C(=N/S(=O)(=O)c1ccccc1)c1ccc(F)cc1	Lipid droplet 54.4 | Lipid drop inh inactive | AML12 tox img inactive
Cc1ccc(OCC(=O)NCc2ccc3c(c2)OCO3)c([N+](=O)[O-])n1	Lipid droplet 58 | Lipid drop inh inactive | AML12 tox img inactive
COc1ccc(N2C(=S)N(C(=O)c3ccccc3)C(=Nc3ccccc3)C2=Nc2ccccc2)cc1	none (no result: Lipid droplet)
CCSC1=C(C#N)C(c2cccs2)C(C(=O)OC)=C(C)N1 (stereo unspecified)	none (no result: Lipid droplet)
COC(=O)c1c(C)n(-c2ccccc2)c2ccc(O)cc12	none (no result: Lipid droplet)
CN(C)S(=O)(=O)c1cc(NC(=O)CN2CCN(c3ccccc3O)CC2)ccc1Cl	none
Cn1c(=O)c(C(=O)COC(=O)c2cc(-c3ccccc3)nc3ccccc23)c(N)n(Cc2ccccc2)c1=O	none (no result: HSV augment)
CCC(C)(C)NC(=O)CN(C(=O)CCC(=O)Nc1nccs1)c1ccc2c(c1)OCCO2	none (no result: GSK3beta inhib, Rce1 inhib, HSV augment)
Cc1ccc(C(=O)NCCCNC(=O)c2ccc(C)nc2)cc1	none (no result: HSV augment)
CCc1ccc(NC(=O)CNC(=O)[C@@H]2Cc3ccccc3CN2)cc1	none (no result: HSV augment)
COC(=O)c1cc(C)sc1NC(=O)C1CC(=O)NN1Cc1ccccc1 (stereo unspecified)	Lipid droplet 86 | Lipid drop inh 109 | AML12 tox img inactive | AML12 tox ATP inactive

Assay outcomes (PubChem)
